Assay results from ChEMBL document CHEMBL1125562, “Antimitotic agents: ring analogues and derivatives of ethyl [(S)-5-amino-1,2-dihydro-2-methyl-3-phenylpyrido[3,4-b]pyrazin-7-yl]carbamate” (J Med Chem, 1992).

Assays:
L1210 [1] = assay: Concentration that causes a mitotic index (number of cells in mitosis divided by total cells) of 0.5 for cultured lymphoid leukemia L1210 cells during an exposure period of 12 h; type: functional, Mus musculus
Method in brief: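 Mouse lymphoid leukemia L1210 cells in culture, exposed to agent for 12 h. Mitotic index is cells in mitosis over total cells. Value is the nanomolar concentration giving an index of 0.5.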

Mus musculus [2] = assay: Compound was evaluated in vivo for antileukemic activity by calculating Percent increase in life span at dose of 30 mg/kg; type: functional
Method in brief: (§1)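 NCI protocols. CD2F1 mice were implanted ip with 10⁶ lymphocytic leukemia P388 cells 24 h before treatment. Drug was given ip daily on days 1–5, or as a single day-1 dose where footnoted. The read-out was percent increase in lifespan.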

L1210 [3] = assay: Concentration that inhibits proliferation of cultured lymphoid leukemia L1210 cells to 50% control growth during 48 h; type: functional, cell-based; settings: Mus musculus, L1210, 48 h
Method in brief: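 L1210 lymphoid leukemia cells in culture, exposed to agent for 48 h. Proliferation is measured against untreated control growth. Value is the nanomolar concentration holding growth to 50% of control.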

Mus musculus [4] = assay: Compound was evaluated in vivo for antileukemic activity by calculating Percent increase in life span at dose of 75 mg/kg; type: functional; method in brief: as §1
Mus musculus [5] = assay: Compound was evaluated in vivo for antileukemic activity by calculating Percent increase in life span at dose of 24 mg/kg; type: functional; method in brief: as §1
Mus musculus [6] = assay: Compound was evaluated in vivo for antileukemic activity by calculating Percent increase in life span at dose of 8 mg/kg; type: functional; method in brief: as §1
Mus musculus [7] = assay: Compound was evaluated in vivo for antileukemic activity by calculating Percent increase in life span at dose of 200 mg/kg; type: functional; method in brief: as §1
Mus musculus [8] = assay: Compound was evaluated in vivo for antileukemic activity by calculating Percent increase in life span at dose of 70 mg/kg; type: functional; method in brief: as §1
Mus musculus [9] = assay: Compound was evaluated in vivo for antileukemic activity by calculating Percent increase in life span at dose of 1 mg/kg; type: functional; method in brief: as §1
Mus musculus [10] = assay: Compound was evaluated in vivo for antileukemic activity by calculating Percent increase in life span at dose of 0.5 mg/kg; type: functional; method in brief: as §1
Mus musculus [11] = assay: Compound was evaluated in vivo for antileukemic activity by calculating Percent increase in life span at dose of 2 mg/kg; type: functional; method in brief: as §1

Structure (SMILES) | MI0.5 (L1210 [1]) | IC50 (L1210 [3]) | other results
CCOC(=O)Nc1cc2c(c(N)n1)N=C(c1ccccc1)[C@@H](C)N2 | 27 nM |  | ILS at 30 mg/kg (Mus musculus [2]): 88%
CCOC(=O)Nc1cc2c(c(O)n1)N=C(c1ccccc1)C(C)N2 (stereo not given) | 1800 nM | 4400 nM | 
CCOC(=O)Nc1cc(N)c2c(n1)NC(C)C(c1ccccc1)=N2 (stereo not given) | 6700 nM | 3900 nM | ILS at 75 mg/kg (Mus musculus [4]): 0%
CCOC(=O)Nc1cc2c(cn1)N=C(c1ccccc1)C(C)N2 (stereo not given) | 21 nM | 17 nM | ILS at 24 mg/kg (Mus musculus [5]): 90%
CCOC(=O)Nc1cc2c(c(N)n1)N=C(c1ccccc1)CCN2 |  | 3.7 nM | ILS at 8 mg/kg (Mus musculus [6]): 35%
COC(=O)Nc1nc(N)c2c(n1)NC(C)C(c1ccccc1)=N2 (stereo not given) | 3000 nM | 1700 nM | ILS at 200 mg/kg (Mus musculus [7]): 0%
CCOC(=O)Nc1cc2c(cn1)NC(c1ccccc1)C(C)N2 (stereo not given) | 161 nM | 81 nM | ILS at 70 mg/kg (Mus musculus [8]): 65%
CCOC(=O)Nc1cc2c(c(N)n1)N=C(c1ccccc1)C(C)N2 (racemic) | 0.58 nM |  | ILS at 1 mg/kg (Mus musculus [9]): 71%
COc1cc2c(c(OC)c1OC)-c1ccc(OC)c(=O)cc1[C@@H](NC(C)=O)CC2 [COLCHICINE] | 21 nM |  | 
CCOC(=O)Nc1cc2c(c(N)n1)N=C(c1ccccc1)[C@H](C)N2 [MIVOBULIN] | 0.14 nM |  | ILS at 0.5 mg/kg (Mus musculus [10]): 64%
CC[C@]1(O)C[C@H]2CN(CCc3c([nH]c4ccccc34)[C@@](C(=O)OC)(c3cc4c(cc3OC)N(C=O)[C@H]3[C@@](O)(C(=O)OC)[C@H](OC(C)=O)[C@]5(CC)C=CCN6CC[C@]43[C@@H]65)C2)C1 [VINCRISTINE] | 11 nM |  | ILS at 2 mg/kg (Mus musculus [11]): 85%
